Reference: ChEMBL document CHEMBL4330069, “Boosting the efficacy of anti-MRSA β-lactam antibiotics via an easily accessible, non-cytotoxic and orally bioavailable FtsZ inhibitor” (Eur J Med Chem, 2019)
In brackets after ≈: the same amount, converted by molar mass.

Tests used:
Staphylococcus aureus [1] = assay: Antibacterial activity against multidrug-resistant Staphylococcus aureus isolate 358 by broth microdilution assay; format: functional
How it was run: (§1)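 Broth microdilution MIC per CLSI guidelines against clinical MRSA isolates, for β-lactams and test compound alone and in combination. Compounds were dissolved in DMSO. Growth was read by eye, in duplicate. FIC index = FIC(compound) + FIC(drug); synergy defined as FIC index ≤0.5.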

Staphylococcus aureus [2] = assay: Synergistic antibacterial activity against multidrug-resistant Staphylococcus aureus isolate 3332 in presence of meropenem by broth microdilution assay; format: functional
How it was run: (§2)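 CLSI broth microdilution on clinical MRSA isolates. MICs were measured for the β-lactam alone, the test agent alone and the two combined. Compounds were dissolved in DMSO, and growth inhibition was scored by eye. FIC index is the sum, over both agents, of MIC in combination divided by MIC alone. An FIC index ≤0.5 was taken as synergy.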

Staphylococcus aureus [3] = assay: Synergistic antibacterial activity against multidrug-resistant Staphylococcus aureus isolate 417 assessed as fractional Inhibitory concentration index in presence of cefuroxime by broth microdilution assay; format: functional
Staphylococcus aureus [4] = assay: Synergistic antibacterial activity against multidrug-resistant Staphylococcus aureus isolate 1402 assessed as fractional Inhibitory concentration index in presence of cloxacillin by broth microdilution assay; format: functional
How it was run: (§3)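 CLSI broth microdilution run on clinical MRSA isolates with each β-lactam alone, the test agent alone, and the two combined; agents dissolved in DMSO. Growth inhibition was read by eye. FIC index = FIC(compound) + FIC(β-lactam), where each FIC is the MIC in combination divided by the MIC alone. An index ≤0.5 was taken as synergy.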

[5] = Oral bioavailability in Sprague-Dawley rat at 50 mg/kg by UPLC-MS/MS analysis; format: ADME, organism-based; conditions: in vivo
How it was run: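 Male Sprague–Dawley rats (250-280 g) dosed IV at 1 mg/kg or by oral feeding at 50 mg/kg. Jugular blood taken from 5 to 420 min (IV) or 2 to 600 min (oral). Plasma proteins precipitated with methanol, then analysed by UPLC-MS/MS with positive ESI. Parameters from non-compartmental analysis.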

Staphylococcus aureus [6] = assay: Synergistic antibacterial activity against multidrug-resistant Staphylococcus aureus isolate 2973 in presence of meropenem by broth microdilution assay; format: functional; how it was run: as §2
Staphylococcus aureus [7] = assay: Synergistic antibacterial activity against multidrug-resistant Staphylococcus aureus isolate 254 assessed as fractional Inhibitory concentration index in presence of cefuroxime by broth microdilution assay; format: functional
Staphylococcus aureus [8] = assay: Antibacterial activity against multidrug-resistant Staphylococcus aureus isolate 1402 by broth microdilution assay; format: functional; how it was run: as §1
Staphylococcus aureus [9] = assay: Antibacterial activity against multidrug-resistant Staphylococcus aureus isolate 1449 by broth microdilution assay; format: functional; how it was run: as §1
Staphylococcus aureus [10] = assay: Synergistic antibacterial activity against multidrug-resistant Staphylococcus aureus isolate 3580 assessed as fractional Inhibitory concentration index in presence of cefuroxime by broth microdilution assay; format: functional
Staphylococcus aureus [11] = assay: Synergistic antibacterial activity against multidrug-resistant Staphylococcus aureus isolate 417 assessed as fractional Inhibitory concentration index in presence of meropenem by broth microdilution assay; format: functional
Staphylococcus aureus [12] = assay: Synergistic antibacterial activity against multidrug-resistant Staphylococcus aureus isolate 1136 assessed as fractional Inhibitory concentration index in presence of methicillin by broth microdilution assay; format: functional; how it was run: as §3
Staphylococcus aureus [13] = assay: Synergistic antibacterial activity against multidrug-resistant Staphylococcus aureus isolate 2728 assessed as fractional Inhibitory concentration index in presence of amoxicillin by broth microdilution assay; format: functional
Staphylococcus aureus [14] = assay: Synergistic antibacterial activity against multidrug-resistant Staphylococcus aureus isolate 2901 in presence of methicillin by broth microdilution assay; format: functional; how it was run: as §2
Staphylococcus aureus [15] = assay: Synergistic antibacterial activity against multidrug-resistant Staphylococcus aureus isolate 2728 assessed as fractional Inhibitory concentration index in presence of meropenem by broth microdilution assay; format: functional
Staphylococcus aureus [16] = assay: Synergistic antibacterial activity against multidrug-resistant Staphylococcus aureus isolate 200 in presence of cefuroxime by broth microdilution assay; format: functional
How it was run: (§4)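 Clinical MRSA isolate panel; compound and β-lactam tested alone and in combination by CLSI broth microdilution, compounds dissolved in DMSO, growth inhibition scored by eye, run in duplicate. FIC index = FIC(compound) + FIC(drug), each the MIC in combination divided by the MIC alone; an index ≤ 0.5 was called synergy.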

Staphylococcus aureus [17] = assay: Synergistic antibacterial activity against multidrug-resistant Staphylococcus aureus isolate 3580 assessed as fractional Inhibitory concentration index in presence of methicillin by broth microdilution assay; format: functional
Staphylococcus aureus [18] = assay: Synergistic antibacterial activity against multidrug-resistant Staphylococcus aureus isolate 1344 assessed as fractional Inhibitory concentration index in presence of meropenem by broth microdilution assay; format: functional; how it was run: as §3
Staphylococcus aureus [19] = assay: Synergistic antibacterial activity against multidrug-resistant Staphylococcus aureus isolate 2516 assessed as fractional Inhibitory concentration index in presence of methicillin by broth microdilution assay; format: functional; how it was run: as §3
Staphylococcus aureus [20] = assay: Synergistic antibacterial activity against multidrug-resistant Staphylococcus aureus isolate 358 in presence of methicillin by broth microdilution assay; format: functional
Staphylococcus aureus [21] = assay: Synergistic antibacterial activity against multidrug-resistant Staphylococcus aureus isolate 3580 in presence of cloxacillin by broth microdilution assay; format: functional
Staphylococcus aureus [22] = assay: Synergistic antibacterial activity against multidrug-resistant Staphylococcus aureus isolate 231 in presence of methicillin by broth microdilution assay; format: functional; how it was run: as §4
Staphylococcus aureus [23] = assay: Synergistic antibacterial activity against multidrug-resistant Staphylococcus aureus isolate 231 in presence of amoxicillin by broth microdilution assay; format: functional; how it was run: as §4
Staphylococcus aureus [24] = assay: Synergistic antibacterial activity against multidrug-resistant Staphylococcus aureus isolate 3267 assessed as fractional Inhibitory concentration index in presence of meropenem by broth microdilution assay; format: functional
Staphylococcus aureus [25] = assay: Synergistic antibacterial activity against multidrug-resistant Staphylococcus aureus isolate 2728 in presence of methicillin by broth microdilution assay; format: functional; how it was run: as §2
Staphylococcus aureus [26] = assay: Synergistic antibacterial activity against multidrug-resistant Staphylococcus aureus isolate 3267 assessed as fractional Inhibitory concentration index in presence of methicillin by broth microdilution assay; format: functional
Staphylococcus aureus [27] = assay: Antibacterial activity against multidrug-resistant Staphylococcus aureus ATCC 43300 infected in BALB/C mouse assessed as mouse survival at 50 mg/kg, ip bid measured on day 4 post infection (reference value: 50%); format: functional
Staphylococcus aureus [28] = assay: Synergistic antibacterial activity against multidrug-resistant Staphylococcus aureus isolate 757 assessed as fractional Inhibitory concentration index in presence of methicillin by broth microdilution assay; format: functional
Staphylococcus aureus [29] = assay: Synergistic antibacterial activity against multidrug-resistant Staphylococcus aureus isolate 2919 assessed as fractional Inhibitory concentration index in presence of amoxicillin by broth microdilution assay; format: functional
Staphylococcus aureus [30] = assay: Synergistic antibacterial activity against multidrug-resistant Staphylococcus aureus isolate 85 in presence of methicillin by broth microdilution assay; format: functional
Staphylococcus aureus [31] = assay: Synergistic antibacterial activity against multidrug-resistant Staphylococcus aureus isolate 254 assessed as fractional Inhibitory concentration index in presence of methicillin by broth microdilution assay; format: functional
Staphylococcus aureus [32] = assay: Synergistic antibacterial activity against multidrug-resistant Staphylococcus aureus isolate 2224 in presence of amoxicillin by broth microdilution assay; format: functional; how it was run: as §4
Staphylococcus aureus [33] = assay: Antibacterial activity against multidrug-resistant Staphylococcus aureus isolate 2919 by broth microdilution assay; format: functional; how it was run: as §1
Staphylococcus aureus [34] = assay: Synergistic antibacterial activity against multidrug-resistant Staphylococcus aureus isolate 2973 in presence of amoxicillin by broth microdilution assay; format: functional; how it was run: as §2
Staphylococcus aureus [35] = assay: Synergistic antibacterial activity against multidrug-resistant Staphylococcus aureus isolate 3332 in presence of cloxacillin by broth microdilution assay; format: functional; how it was run: as §2
Staphylococcus aureus [36] = assay: Synergistic antibacterial activity against multidrug-resistant Staphylococcus aureus isolate 1344 in presence of cefuroxime by broth microdilution assay; format: functional; how it was run: as §4

SMILES: CCCCCCCCCNc1ccc(F)c(C(N)=O)c1F
- MIC (Staphylococcus aureus [1]): 16 µg/mL (≈ 53.6 µM)
- MIC (Staphylococcus aureus [2]): 4 µg/mL
- fractional inhibitory concentration index (FICI) (Staphylococcus aureus [3]): 0.1
- fractional inhibitory concentration index (FICI) (Staphylococcus aureus [4]): 0.8
- bioavailability [5]: 13%
- MIC (Staphylococcus aureus [6]): 4 µg/mL
- fractional inhibitory concentration index (FICI) (Staphylococcus aureus [7]): 0.3
- MIC (Staphylococcus aureus [8]): 4 µg/mL (≈ 13.4 µM)
- MIC (Staphylococcus aureus [9]): 4 µg/mL (≈ 13.4 µM)
- fractional inhibitory concentration index (FICI) (Staphylococcus aureus [10]): 0.1
- fractional inhibitory concentration index (FICI) (Staphylococcus aureus [11]): 0.2
- fractional inhibitory concentration index (FICI) (Staphylococcus aureus [12]): 0.3
- fractional inhibitory concentration index (FICI) (Staphylococcus aureus [13]): 0.1
- MIC (Staphylococcus aureus [14]): 2 µg/mL
- fractional inhibitory concentration index (FICI) (Staphylococcus aureus [15]): 2
- MIC (Staphylococcus aureus [16]): 2 µg/mL
- fractional inhibitory concentration index (FICI) (Staphylococcus aureus [17]): 0.2
- fractional inhibitory concentration index (FICI) (Staphylococcus aureus [18]): 2
- fractional inhibitory concentration index (FICI) (Staphylococcus aureus [19]): 0.2
- MIC (Staphylococcus aureus [20]): 2 µg/mL
- MIC (Staphylococcus aureus [21]): 1 µg/mL
- MIC (Staphylococcus aureus [22]): 4 µg/mL
- MIC (Staphylococcus aureus [23]): 4 µg/mL
- fractional inhibitory concentration index (FICI) (Staphylococcus aureus [24]): 4
- MIC (Staphylococcus aureus [25]): 4 µg/mL
- fractional inhibitory concentration index (FICI) (Staphylococcus aureus [26]): 0.1
- Activity (Staphylococcus aureus [27]): 40%
- fractional inhibitory concentration index (FICI) (Staphylococcus aureus [28]): 0.1
- fractional inhibitory concentration index (FICI) (Staphylococcus aureus [29]): 0.5
- MIC (Staphylococcus aureus [30]): 4 µg/mL
- fractional inhibitory concentration index (FICI) (Staphylococcus aureus [31]): 0.3
- MIC (Staphylococcus aureus [32]): 64 µg/mL
- MIC (Staphylococcus aureus [33]): 16 µg/mL (≈ 53.6 µM)
- MIC (Staphylococcus aureus [34]): 8 µg/mL
- MIC (Staphylococcus aureus [35]): 2 µg/mL
- MIC (Staphylococcus aureus [36]): 4 µg/mL
